Rows were chosen to be rich in hits. Some 1.8% of all compounds tested hit in one or more screens of this group.
NR2E3 ag-1 – agonists of human nuclear receptor NR2E3. actives 0.12% (n = 320,000). inhibition of corepressor binding, % at 4.78 µM. Q9Y5X4. GST-NR2E3/biotin-RetCOR TR-FRET, 1536-well;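 active means percent inhibition above the cutoff of mean plus 3 SD of all tested compounds, set per screening campaign, cut at about 20% in these data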
Target sequence (Q9Y5X4 whole entry, looked up): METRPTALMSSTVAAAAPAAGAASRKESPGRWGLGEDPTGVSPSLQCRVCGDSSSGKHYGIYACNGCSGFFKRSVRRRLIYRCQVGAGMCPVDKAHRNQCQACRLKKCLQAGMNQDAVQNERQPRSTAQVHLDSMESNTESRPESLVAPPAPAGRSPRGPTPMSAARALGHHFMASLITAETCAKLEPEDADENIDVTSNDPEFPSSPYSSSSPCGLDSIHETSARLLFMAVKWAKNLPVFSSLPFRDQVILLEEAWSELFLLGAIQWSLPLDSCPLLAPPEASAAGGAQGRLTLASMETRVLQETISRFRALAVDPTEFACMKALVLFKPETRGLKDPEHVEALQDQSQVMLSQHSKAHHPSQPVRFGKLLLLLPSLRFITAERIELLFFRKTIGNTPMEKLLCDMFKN
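Material: NR2E3–RetCOR corepressor complex / Amount: 1.35 nM GST-NR2E3 / Medium: Tris pH 7.5 / Compound: single nominal compound dose of 4.8 µM / Incubation: 5 h at 4 °C / Technique: TR-FRET, Eu(K)-anti-GST donor, streptavidin-D2 acceptor, ex 340, em 617/671 nm / Read-out basis: percent loss of FRET ratio relative to control wells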
NR2E3 ag-2 – activates human NR2E3 receptor. Q9Y5X4. actives 0.35% (n = 360,000). CHO-S Gal4-NCOR/VP16-NR2E3 two-hybrid, luciferase. inhibition of corepressor binding, % at 3.98 µM;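 active means inhibition above the mean of all tested compounds plus 3 SD, cut at about 70% in these data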;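 further: higher means lower luciferase signal from less NR2E3 corepressor binding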
GalR3 antag – human GalR3 antagonism. HEK293 GalR3-CNG cAMP membrane potential fluorescence; galR3 body fused to GalR1 C-terminus. O60755. actives 0.44% (n = 360,000). inhibition, % at 3 µM;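 active means inhibition above the screen-wide average plus 3 SD, cut at about 13% in these data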;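 further: forskolin and galanin both at EC90 stimulate the cells; cAMP rise reported by CNG channel membrane potential dye signal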
PG9 Ab binder – binds the HIV-1 gp120 antibody PG9; inhibition, % at 6.7 µM; TR-FRET gp120-PG9 antibody binding; actives 0.43% (n = 360,000); AID 624416; in the data active means inhibition above about 8.5%
NR1D1 modulator – Rev-erb alpha (human) modulation; P20393; AID 1259318; activity, % at 10 µM; Rev-erbα–FITC-DNA binding, fluorescence polarization, 90 min; actives 0.79% (n = 370,000);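 active means activity above about 14%, limit read from the data; passing the limit was not always enough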
NR2E3 ag confirm – NR2E3 agonism confirmed in two-hybrid assay. shares compounds with NR2E3 ag-2. CHO-S mammalian two-hybrid NR2E3-NCOR, luciferase luminescence. inhibition, % at 3.98 µM. actives 51% (n = 2,300). AID 624378;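 active means average inhibition above a cutoff equal to the mean inhibition of all tested compounds plus one SD, cut at about 70% in these data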
VP16 counter – reduces GAL4-VP16 reporter signal in NR2E3 counterscreen; CHO-S GAL4-VP16 luciferase reporter, luminescence; actives 29% (n = 2,300); AID 624379; shares compounds with NR2E3 ag-2; inhibition, % at 3.98 µM;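 active means mean inhibition above a cutoff equal to the average over all tested compounds plus one standard deviation, cut at about 70% in these data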;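 further: luciferase from a UAS reporter driven by GAL4-VP16 transactivation; higher means less reporter light so more repression of VP16 activity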
Hits are given with their value; . = inactive; / = no result given.

SMILES	NR2E3 ag-1	NR2E3 ag-2	GalR3 antag	PG9 Ab binder	NR1D1 modulator	NR2E3 ag confirm	VP16 counter
CC(=O)c1cn(CC(=O)Nc2ccc(C)c(C)c2)c2ccccc12	.	.	.	.	.	/	/
COc1ccc(NC(=O)C2Cc3c(-c4ccccc4)ccnc3O2)cc1OC (centres undefined)	/	78	/	/	/	80	71
O=C1NC(=S)S/C1=C\c1cc(Cl)cc(Cl)c1O	/	.	.	.	.	73.0	.
Cc1ccc2nc(C(F)(F)F)c(C#N)c(N)c2c1	.	75.1	.	.	.	.	.
OC[C@@H]1CN(Cc2ccc(-c3ccccc3)cc2)C[C@H](n2cnc3c(Nc4ccccc4)ncnc32)O1	/	.	.	.	.	76	.
COc1ccc(NC(=O)C2Cc3c(-c4ccc(Cl)cc4)ccnc3O2)cn1 (centres undefined)	/	.	.	.	.	/	/
CC(C)(C)c1ccc(C(=O)Nc2ccc(CC(=O)O)cc2)o1	.	.	.	.	.	.	.
O=C(Cn1cnc2ccccc21)Nc1ccc2c(c1)OCCCO2	.	.	.	.	.	.	.
Cc1ccc(-c2cc([C@H]3[C@@H]4C=CCC[C@@]4(C)C(=O)N3Cc3ccccc3)ccc2F)cc1	.	.	.	.	.	/	/
COc1ccc(S[C@]2(C(=O)N3CCCC3)CC(=O)N(C(=O)CCc3ccccc3)[C@@H]2c2ccc(OC)cc2)cc1	/	/	/	/	.	/	/
COc1cnc(-c2ccccn2)nc1Sc1ccc(Cl)cc1	.	.	.	.	.	.	.
COc1ccc(-n2cnnc2SCC(=O)Nc2cc(C(C)(C)C)nn2-c2ccccc2)cc1	.	.	.	.	.	.	.
CCN(CC)c1ccc(S(=O)(=O)Nc2cc(Cl)ccc2Cl)cc1NC(=S)NC(=O)C1CCCC1	.	.	.	.	.	.	.
CCCCc1ccc(S(=O)(=O)NCCc2ccncc2)cc1	.	.	.	.	.	72.5	.
Oc1ccc(CCNc2ncnc3ccc(Cl)cc23)cc1	.	91.2	.	.	.	93.0	87.0
CC(=O)Nc1cccc(Nc2nc(-c3ccccc3)nc3ccccc23)c1	.	.	.	.	.	/	/
C=CCn1c(Cc2cccs2)nnc1SCC(=O)Nc1ccc2c(c1)OCO2	/	/	/	/	.	/	/
O=C(O)c1ccc(NC2=C/C(=N/S(=O)(=O)c3ccccc3)c3ccccc3C2=O)cc1	/	.	.	.	.	/	/
O=C(Cn1cnc2sc(-c3ccccc3)cc2c1=O)NCc1ccccc1	.	.	.	.	.	/	/
Cc1cccc(NC(=S)N/N=C(\c2ccccc2)C(C)C)c1	.	.	.	.	.	.	.
O=C(COC(=O)c1n[nH]c2ccccc12)NC(=O)NC1CCCC1	.	.	.	.	.	/	/
COC(=O)[C@H](CC(C)C)N(Cc1cn(Cc2ccccc2)nn1)S(=O)(=O)c1ccc(F)cc1Br	/	/	/	/	.	/	/
COc1ccc(OC)c(-c2csc(NC(=O)Cc3cc(OC)c(OC)c(OC)c3)n2)c1	.	.	.	.	.	.	.
COc1ccc(-c2coc3c(C(=O)NCC4CCOCC4)cccc23)c(C)c1	/	71	.	.	.	.	.
CN1C(=O)[C@@]2(O[C@H]3C=CC=CN3C3=C2C(=O)CCC3)c2cccc(Br)c21	/	/	.	.	.	/	/
O=C(c1ccc(F)cc1)C1CCN(c2ncnc3sccc23)CC1	/	/	/	/	.	/	/
Cc1ccc(S(=O)(=O)Nc2cccnc2)cc1	.	.	.	.	.	/	/
